A selection: hits, their analogues and other compounds. The true share with any hit is near 2.5%.
Her2 expr inh – inhibitors of human Her2 kinase expression; P04626; SKBR-3 HER2 protein level, AlphaScreen, 18-24 h; active compounds read low; HER2 level % of control, % at 10 µM; hit rate 0.69% among 65,000; AID 645;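 active = HER2 level under 5% of the carrier-only control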;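 also: 100% = DMSO carrier and 0% = 500 nM PU-H71 HSP90 inhibitor; lower value means stronger loss of Her2 protein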
HEK293 NFkB inh – inhibitors of the PMA/ionomycin-induced NF-kB reporter in HEK293 cells. HEK-293 NF-kB luciferase reporter, luminescence. AID 465. inhibition, % at 3 µM. hit rate 0.21% among 62,000;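 active = inhibition above the mean of all tested compounds plus 3 SD, cut at about 40% in these data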;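 also: 0% = stimulated DMSO wells and 100% = 10 µM reference inhibitor 5653914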
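Reagent: PMA plus ionomycin mix as NF-kB-activating stimulus. Assay system: NF-kB luciferase reporter HEK-293 cells. Technique: luminescence from luciferase substrate reagent. Incubation: 1 h compound pre-incubation, 16 h PMA/ionomycin at 37 °C. Benchmarks: DMSO only as uninhibited control, 10 µM reference inhibitor as full inhibition. Repeats: tested once.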
Jurkat tox 60K – cytotoxicity toward Jurkat cells. inhibition, % at 4 µM. AID 463. hit rate 1.2% among 56,000. Jurkat E6.1 viability, ATP luminescence, 48 h;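 active = inhibition above the mean inhibition of all tested compounds plus 3 SD, cut at about 28% in these data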
JNK3 blocker – inhibitors of human JNK3 kinase; purified JNK3 kinase activity, HTS; hit rate 0.61% among 60,000; inhibition, % at 8 µM; P53779; in the data active = inhibition above about 17%;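 also: 0% = DMSO and 100% = reference inhibitor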
Target sequence (P53779 whole entry, looked up): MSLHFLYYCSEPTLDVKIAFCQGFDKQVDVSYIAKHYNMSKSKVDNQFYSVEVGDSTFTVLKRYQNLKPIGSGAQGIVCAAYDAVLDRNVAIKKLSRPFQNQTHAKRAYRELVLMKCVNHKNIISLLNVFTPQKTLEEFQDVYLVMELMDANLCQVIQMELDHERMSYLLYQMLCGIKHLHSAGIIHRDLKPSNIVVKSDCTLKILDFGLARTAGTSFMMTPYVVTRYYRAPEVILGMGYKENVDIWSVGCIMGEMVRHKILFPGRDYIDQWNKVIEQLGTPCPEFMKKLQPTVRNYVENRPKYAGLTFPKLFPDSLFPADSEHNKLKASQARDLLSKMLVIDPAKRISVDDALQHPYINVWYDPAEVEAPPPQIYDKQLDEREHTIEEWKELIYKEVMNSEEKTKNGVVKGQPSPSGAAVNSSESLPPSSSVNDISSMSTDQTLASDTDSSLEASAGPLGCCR
Hsp90 block – displaces geldanamycin probe from tumor Hsp90; P07900; NCI-N417 lysate Hsp90, Cy3B-geldanamycin FP displacement; inhibition, % at 30 µM; hit rate 0.35% among 64,000; AID 429;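 active = inhibition above 50%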;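 also: 0% = tracer plus lysate wells and 100% = tracer alone without lysate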
AP complement – alternative pathway complement inhibition, orthogonal assay; Human serum alternative complement pathway, LPS-coated ELISA, C3 deposition; tested in compound mixtures; inhibition, % at 5 µM; hit rate 0.08% among 62,000; AID 1235;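 active = inhibition above 30% in each of the two pooled mixtures holding the compound, so the lower value exceeds 30%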;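 also: 0% = serum in Mg-EGTA without compound and 100% = EDTA serum blank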
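Test system: human serum complement alternative pathway, C3 deposition onto LPS / Medium: Mg2+-EGTA GVB++ buffer containing human serum at 1:15 dilution / Probe or stimulus: Plate-bound LPS / Times: 1 h at 37 °C / Signal: ELISA with HRP anti-human C3 antibody, TMB substrate, absorbance 450 nm / Measure: percent inhibition / Repeats: two pool placements per compound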
* marks the source's active call; other numbers are inactive results.

CN1CCc2cc(O)c(O)cc2C(c2ccccc2)C1 (stereo unspecified) was read as Hsp90 block 59.3*.
For COc1ccc(-c2cn3c(C)c(C(=O)Nc4cc(NC(C)=O)ccc4OC)sc3n2)cc1 the results were Her2 expr inh 78.0, HEK293 NFkB inh 24.2, Jurkat tox 60K 48.1*, JNK3 blocker 3.0, Hsp90 block -3.1 and AP complement 3.0.
COc1ccc(C2=NO[C@@H]3C(=O)N(c4c(C)cccc4C)C(=O)[C@H]23)cc1OC was read as Her2 expr inh 118.5, HEK293 NFkB inh 7.2, Jurkat tox 60K 7.6, JNK3 blocker -9.7, Hsp90 block 74.4* and AP complement 23.0.
Screening CS(=O)(=O)N1CCN(c2ccccc2NC(=O)c2ccc(Cl)cc2)CC1 returned Her2 expr inh 62.8, HEK293 NFkB inh 12.9, Jurkat tox 60K -4.9, JNK3 blocker -4.4, Hsp90 block -1.2 and AP complement 14.0.
CCOc1ccc(OCc2cccc(C(=O)N3CCOCC3)c2)cc1 was read as Her2 expr inh 91.0, HEK293 NFkB inh 50.5*, Jurkat tox 60K -0.3, JNK3 blocker -1.0, Hsp90 block -2.5 and AP complement 4.9.
For Cc1ccc(NCc2nnc(SCC(=O)Nc3cccc(O)c3)n2CC2CCCO2)c(C)c1 (stereo unspecified) the results were Her2 expr inh 99.9, HEK293 NFkB inh 9.1, Jurkat tox 60K 2.0, JNK3 blocker 3.5, Hsp90 block -1.9 and AP complement 11.8.
COc1ccc(C2CNC(=O)C2)cc1OC1CCCC1 (stereo unspecified) was read as Her2 expr inh 92.9, JNK3 blocker -0.5, Hsp90 block -3.7 and AP complement 21.1.
Screening Cc1cccc(N(CC(=O)NC2CCCCC2)C(=O)CCC(=O)Nc2cc(C)ccn2)c1 returned Her2 expr inh 78.5, HEK293 NFkB inh 7.1, Jurkat tox 60K -6.1, JNK3 blocker 9.4, Hsp90 block -0.7 and AP complement 16.0.
COc1cc2nc(NCCN3CCOCC3)n3nc(-c4ccccc4)nc3c2cc1OC was read as Her2 expr inh 35.4, HEK293 NFkB inh 4.0, Jurkat tox 60K 1.8, JNK3 blocker 0.6, Hsp90 block -3.2 and AP complement 8.7.
For c1ccc2c(c1)[nH]c1c(N3CCCC3)ncnc12 the results were Her2 expr inh 102.4, HEK293 NFkB inh 23.4, Jurkat tox 60K 33.1*, JNK3 blocker -4.1, Hsp90 block -9.3 and AP complement 24.9.
`Cc1cc(C)c(N2CCN(S(=O)(=O)N3CCCCCC3)CC2)c(C)c1` gave Her2 expr inh 106.5, HEK293 NFkB inh 18.5, Jurkat tox 60K 8.9, JNK3 blocker 2.9, Hsp90 block -3.5 and AP complement 2.9.
`CCCCCCc1ccc(-c2ncc(N)cn2)cc1` gave Her2 expr inh 80.9, HEK293 NFkB inh -31.4, Jurkat tox 60K 51.2*, JNK3 blocker -0.8, Hsp90 block -2.4 and AP complement 17.7.
Screening CN(C)S(=O)(=O)CC12CCC(CC1=O)C2(C)C (stereo unspecified) returned Her2 expr inh 84.0, HEK293 NFkB inh 20.9, Jurkat tox 60K 2.2, JNK3 blocker 3.8, Hsp90 block -1.3 and AP complement -4.0.
`CCOC(=O)CSC1=C(C#N)C(c2ccccc2Cl)C(C(=O)OC)C(=O)N1` (stereo unspecified) gave Her2 expr inh 89.2, HEK293 NFkB inh 10.1, Jurkat tox 60K -5.4, JNK3 blocker -0.4, Hsp90 block -4.0 and AP complement 5.2.
`O=C(Nc1nnc(-c2cccs2)o1)c1cccc(F)c1` gave Her2 expr inh 90.8, HEK293 NFkB inh -7.5, Jurkat tox 60K 74.6*, JNK3 blocker -1.6, Hsp90 block 2.3 and AP complement -2.8.
`COc1ccc(C(=O)NC(=O)Nc2cc(C)ccn2)cc1` gave Her2 expr inh 92.0, HEK293 NFkB inh 58.9*, Jurkat tox 60K 1.1, JNK3 blocker 9.0, Hsp90 block 5.7 and AP complement 6.4.
Cc1cc2c(cc1Cl)N(C(=O)Nc1ccnc3ccccc13)CC2 was read as Hsp90 block -1.2.
For COc1cccc(OCc2nc3ccccc3[nH]2)c1 the results were Her2 expr inh 109.4, Hsp90 block 0.4 and AP complement 6.8.
Screening N#CC(Cc1ccc(O)c(O)c1)C(=O)N1CCc2ccccc21 (stereo unspecified) returned Hsp90 block 81.0*.
`Cc1cc(-n2c(C)cc(C(=O)CSc3nnnn3-c3ccc(Cl)cc3)c2C)no1` gave Her2 expr inh -7.5*, HEK293 NFkB inh 8.6, Jurkat tox 60K -3.1, JNK3 blocker 1.7, Hsp90 block -2.3 and AP complement 0.3.
CC(=O)c1c(C)[nH]c(C(=O)N2CCc3ccccc32)c1C was read as Her2 expr inh 183.3, HEK293 NFkB inh 16.3, Jurkat tox 60K -2.9, JNK3 blocker 7.1, Hsp90 block -7.3 and AP complement 3.1.
Screening COc1ccc(-c2cc(C(F)(F)F)nc(S(=O)(=O)CCC(=O)N3CCOCC3)n2)cc1 returned Her2 expr inh 101.1, HEK293 NFkB inh 9.7, Jurkat tox 60K -3.5, JNK3 blocker -3.7 and Hsp90 block 0.5.
Screening O=C(CSc1nnc2n(C3CCCC3)c(=O)c3ccccc3n12)N1CCCCCC1 returned Her2 expr inh 76.4, HEK293 NFkB inh 19.4, Jurkat tox 60K 5.9, JNK3 blocker 4.7, Hsp90 block -2.5 and AP complement -2.4.
`COc1ccc(Cn2c(C)ccc2C)cc1` gave Her2 expr inh 71.4 and AP complement 20.6.
`COc1cccc(-c2cc(C(=O)Nc3cccc(O)c3)no2)c1` gave Her2 expr inh 66.3, HEK293 NFkB inh 20.4, Jurkat tox 60K 48.6*, JNK3 blocker -0.4, Hsp90 block 0.1 and AP complement 18.6.
For O=C(CSc1nnnn1-c1ccc2c(c1)OCO2)NCc1cccs1 the results were Her2 expr inh 91.5, HEK293 NFkB inh 10.2, Jurkat tox 60K -4.8, JNK3 blocker 0.8, Hsp90 block 0.0 and AP complement 19.5.
NC(=O)c1sc2nccc(Nc3ccccc3)c2c1N was read as Her2 expr inh 132.7, HEK293 NFkB inh 45.2*, Jurkat tox 60K 7.5, JNK3 blocker 9.6, Hsp90 block -5.0 and AP complement 12.3.
COc1cc(NC(C)=O)c2ncccc2c1 was read as Hsp90 block 2.3.
`Cc1cc(C)n2nc(SCC(=O)c3ccccc3)nc2n1` gave Her2 expr inh 90.2, HEK293 NFkB inh -2.5, Jurkat tox 60K 6.3, JNK3 blocker -1.8 and Hsp90 block -4.3.
Cc1cccc(N2CCN(c3cccc(C)c3)C2c2cccnc2)c1 was read as Her2 expr inh 130.2, HEK293 NFkB inh 7.2, Jurkat tox 60K 93.6*, JNK3 blocker 2.1, Hsp90 block 1.7 and AP complement 16.0.

Screening results: PubChem BioAssay, several laboratories
